# Test results from paper PMC7299178 (Angewandte Chemie (International ed. in English), 2019).
# Tests used:
# [1] = Micelle size in water by TEM and DLS; type: physicochemical
# Outline: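 Test material was a linear-brush diblock copolymer (PMMA block plus a peptide-acrylamide/DMA brush block), self-assembled into micelles in water. Particle diameter was measured by TEM imaging, and hydrodynamic diameter by DLS. TEM images were also taken after thermolysin treatment (thermolysin cleaves the Gly–Leu amide bond of the peptide side chains).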
# [2] = target: thermolysin (Bacillus thermoproteolyticus, UniProt P00800)
# Chain of thermolysin (P00800 233-548, species assumed): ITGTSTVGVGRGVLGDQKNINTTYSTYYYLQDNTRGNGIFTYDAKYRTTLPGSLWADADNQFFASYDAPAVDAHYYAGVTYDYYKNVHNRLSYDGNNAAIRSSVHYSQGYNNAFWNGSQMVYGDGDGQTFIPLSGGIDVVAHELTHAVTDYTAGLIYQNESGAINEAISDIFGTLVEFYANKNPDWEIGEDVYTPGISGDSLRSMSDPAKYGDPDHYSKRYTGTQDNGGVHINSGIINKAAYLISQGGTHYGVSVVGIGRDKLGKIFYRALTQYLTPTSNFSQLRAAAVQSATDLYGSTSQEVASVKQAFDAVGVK
substance,measurement,setting,value
PMMA90-b-poly(PepAm21-co-DMA63) [P8],hydrodynamic diameter (DLS),"[1]; micelles in water, dynamic light scattering",28 nm
same,micelle diameter (TEM),"[1]; spherical micelles assembled in water, transmission electron microscope",24 nm
same,morphology change of micelles upon treatment with thermolysin,"[2]; TEM and DLS, spherical micelles before treatment",underwent a phase transition into a worm-like phase
same,change of particle diameter with deactivated thermolysin,"[2]; same cleavage conditions, thermolysin pretreated with ethylenediaminetetraacetic acid, DLS",no change in diameter
